Test system: MS2 coat protein
Assay: apparent Kd, MS2 coat protein; higher = weaker binding; RNA-MaP array; FMN 200 µM where present
Summary of the method: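 The apparent Kd comes from binding curves fitted cluster by cluster, filtered, and summarised as a median. Those curves followed SNAP-549-labelled MS2 coat protein from 0.7 or 1.5 nM, doubling to 3 µM, on Illumina sequencing-chip clusters where stalled E. coli RNA polymerase had transcribed the designs, without and then with constant ligand. The buffer was 100 mM Tris-HCl pH 7.5, 80 mM KCl, 4 mM MgCl2, BSA, DTT, yeast tRNA and Tween-20, and green signal was normalised to red-channel RNA signal and control-cluster median Fmax.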

[1] = designed as: ON switch for flavin mononucleotide, no ligand
[2] = ligand present: flavin mononucleotide, designed as: ON switch for flavin mononucleotide
[3] = designed as: OFF switch for flavin mononucleotide, no ligand
[4] = ligand present: flavin mononucleotide, designed as: OFF switch for flavin mononucleotide

| Sequence | apparent Kd [1] [nM] | apparent Kd [2] [nM] | apparent Kd [3] [nM] | apparent Kd [4] [nM] |
| --- | --- | --- | --- | --- |
| AAGCGAGGGACAGGAUAUGCGGCGAAAUUCUCCGCAGAAGGGUCGACAUGAGGAUCACCCAUGUCCUUACGCUCCAAGUAGAGG | 324 | 467 | – | – |
| AGAAACUACGAGAAGGACAUGUGAAAAGCCGCAAACAUGAGGAUCACCCAUGUAGGAUAUCGUAGUUUCAGGAUCGUGAGAUCA | – | – | 54.6 | 442 |
| AAAAAGUGAGGAUAUACAUGAGGAUCACCCAUGUGAAAUCGGAAAAAAAAGGAAAAAAGUAGAAGGCACAAAAA | – | – | 24.2 | 24.3 |
| AGUGUCAUCGAGAAGGCCUCAACAUGAGGAUCACCCAUGUUGUAAUAUGGGAGGAUAUCGAUGAUACAGCUACGUUUCGUAGCC | 19.5 | 5.91 | – | – |
| UCAAAGAGAUCGAAUGGGAGGCGUAAGGAUAUGCACAUGAGGAUCACCCAUGUCUACGAAAGUAGGCAGAAGGUACGCGGGAUU | 315 | 34.2 | – | – |
| AAAAAACAUGAGGAUCACCCAUGUGAGGAUAUCUGAAAAAAAAAAAAAAAAAAGAAAAAGAGAAGGCGCAAAGA | – | – | 124 | 65.2 |
| UGACGUAAAGAGAAGGGCUACUGGUUGAAACCUGCGGCCUCUGGAACAUGAGGAUCACCCAUGUAGCAGGAUAUCUUUGCAUCA | – | – | 166 | 18.1 |
| CCGUCGCACCAGAAGGCGUGAUCCACUGCGGCACGAGGAUAUGGUACAUGAGGAUCACCCAUGUCGCGAUGGAAAGCAAUCACG | 151 | 24.1 | – | – |
| ACAUGAGGAUCACCCAUGUACAUGGGUUUAAUUGUGUGUUACUAGGAUAUGUAUUUGAAUUUACAACAGAAGGAGUAUUACUGU | – | – | 621 | 179 |
| AGGUGUAGAGGAUAUUCAUUCUUCCACAUGAGGAUCACCCAUGUCCUGGUCACCAAGGACGGAGAAGGCUACACCA | – | – | 70.2 | 38.1 |
| GGGCCGGUGGAGAAGGAGCUCACGUAACGUAGGCUAGGAUAUCCACAUGAGGAUCACCCAUGUGGGAAUAUCUGAUUUUCACAG | – | – | 4.01 | 4.88 |
| CACUCGUGUCUAGGAUAUGAGUGACAAGCACGAGAUUUUCUCGACGCUAGCUCAGAAGGAGACAUGAGGAUCACCCAUGUAAGG | – | – | 85.3 | 16.6 |
| AAUAACAGAGGAUAUACUAUUUUAUGUGUUUGUUGUUUUAAACAUGAGGAUCACCCAUGUAGAAGGCUGAAUAA | – | – | 21 | 26 |
| GGAAUAAAUGCAGGAUAUACGUGGAAAGCCCUCAACAUGAGGAUCACCCAUGUAGAAGGGCAUCUCCCGACCGAAGCGGAUCUC | – | – | 4.41 | 4.82 |
| UGUAUUAUCGGAGGAUAUCGAUAUCAAACAUGAGGAUCACCCAUGUUGAGGAUCACCCAUGUCCACGAGAAGGCCGGCGUACUC | 25.7 | 26.4 | – | – |
| GUUUUCACAUGAGGAUAUGCUCGCAUUUCAAGAGCAGAAGGUAUGUCUUUAGACAUGAGGAUCACCCAUGUAUUUAUCAUUGAA | 91.1 | 28.4 | – | – |
| GAAGCAUGCAUUAACAUGAGGAUCACCCAUGUGAAAACACGUGAGGAUAUUGAUCUGAAGAAGAUCGAGAAGGCACCGUGCUAA | 14.1 | 9.11 | – | – |
| UAGGUACAUGAGGAUCACCCAUGUGAGGAUAUAGAUGAAGAUUGCGAGAGGGAGAGGACUAGAAGGCACAGUGG | – | – | 33.3 | 36.8 |
| GCUGAAAGUACAGGAUAUGAGAUAUAUGAUCACUCAGAAGGGUACCGGGACAUGAGGAUCACCCAUGUACUCUCAGCGAAAAUA | 165 | 553 | – | – |
| UUGGACCUCGUAGGAUAUGUAGGAUAUUCCUACAUGAGGAUCACCCAUGUUGACAUGGAAGAAGGACAGAAGGACGAUGUCCAU | 311 | 5.32 | – | – |
| GUUUAGUGAGGAUAUGUGGCAUCGAUCGAGCGCGGUCGGCUACAGAAGGCACAUGAGGAUCACCCAUGUUUCUC | – | – | 39.5 | 413 |
| AAAAAGUGAGGAUAUGCUGCUCGUCACUUGCGUGAUGAGUAGCAGAAGGCACAUGAGGAUCACCCAUGUAAAGA | – | – | 39 | 49.7 |
| UGAUACAUGAGGGUCUCCCAUGACAUGAGGAUCACCCAUGUGCAGGAUAUACGUGUGAUGAUAUAGUAGAAGGGCAGUCUAUGU | – | – | 449 | 537 |
| GUAACAUGAGGAUCACCCAUGUCGUGCUAGAUGAGUUCUAGUGAGGAUAUACAUGGUAAAUAACUGUAGAAGGUGCUGGGUACA | 192 | 229 | – | – |
| AAUAUAAAGAGCUGGUAAAACUCAACAUGAGGAUCACCCAUGUAGGAUAUCAGCACGAUAAGUGCUGAGAAGGACAUCCAGCUC | – | – | 16.3 | 17.1 |
| CCGGAAGGUUAGGAUAUGCUUCCACAUAUCUAAGCAGAAGGAACCACAUGAGGAUCACCCAUGUUUAUGGGCCG | – | – | 262 | 261 |
| UGGUACUAGGGAGGAUAUGGGAAGAUACAUGAGGAUCACCCAUGUUUAAGAACGCCGAGAGGCAACUAGAAGGCCCUAGUACCU | 340 | 14.8 | – | – |
| AAGGUGUAAGGAUAUGCUGCUCGUCACUUGCGUGAUGAGUAGCAGAAGGUACAUGAGGAUCACCCAUGUAAAAA | – | – | 27.9 | 34.6 |

| Sequence | apparent Kd [1] [nM] | apparent Kd [2] [nM] | apparent Kd [3] [nM] | apparent Kd [4] [nM] |
| --- | --- | --- | --- | --- |
| CAAGGGCAUGAGAAGGCAUAAUUUAUAUUACCACAUGUUUACAUGAGGAUCACCCAUGUUACCUAUGAGGAUAUCAUGCCUACA | – | – | 12.7 | 10.2 |
| UAAUUAAGUGUGAGGAUAUGCUGGUCCUUGGAUCAGCAGAAGGCACAUGAGGAUCACCCAUGUAAAUUAUUUAU | – | – | 103 | 437 |
| AAAGUUGGUAGGCCCUCGGAACAUGAGGAUCACCCAUGUAAGGAGGAUAUGCCCGGUACCCGCUGGUAGAAGGCCUUAUAAGAA | – | – | 7.46 | 23.5 |
| GGAUAGGACAGAGGAUAUACGUGCUAGAGAUACUAGCAAAAUUUCCUCACAUGAGGAUCACCCAUGUAGAAGGCUGUCCUAACG | – | – | 14.7 | 497 |
| GCAUGUGUGUAAGGAUAUGCAUCACUGAGAAAUUUAGUGAGGAAGAUCACAUGAGGAUCACCCAUGUAGAAGGUACACACGUGC | – | – | 8.01 | 56.9 |
| AGGCACAUCGGAGGAUAUCAUGUAAAUACAUGAGGAUCACCCAUGUCGAUGGAGACAUCGGAGAUUGAGAAGGCCGAUGUACCG | 175 | 8.44 | – | – |
| GUGGAACAUGAGGAUCACCCAUGUGAGGAUAUAGGUUUUUGGGAAAAACUAGGAGAAACUAGAAGGCGCAAGAA | – | – | 29.4 | 27.6 |
| CACUUAGGCACAUGAGGAUCACCCAUGUCCCGGGAGCCGAGACAGGAUAUGUGCCUCGAAUGUGCACAGAAGGGUCUACUAUGU | 165 | 229 | – | – |
| UGUCGGAGCAGAGGAUAUUACAUGAGGAUCACCCAUGUAAGAACCAAUAGCUGGAAACAGCAAUGUAAGAAGGCUGCUCCGACA | – | – | 5.27 | 15.9 |
| GGUGGACAUGAGGAUCACCCAUGUGAGGAUAUCGGCUAUCUACUCGCUGUCGGUUGCUCGAGAAGGCACAUUGU | – | – | 177 | 171 |
| UUGGACGUCGUAGGAUAUGUAGGAUAUUCCUACAUGAGGAUCACCCAUGUUGACAUGGAAGAAGGACAGAGGGACGAUGUCCAU | 454 | 11.6 | – | – |
| UUCACUCGAGUCAGGAUAUUAGUCCGCGAUAGUGUUAAGAAGGGACAUGAGGAUCACCCAUGUCACACAUGGAG | – | – | 28.2 | 23.2 |
| AGGAAGUGAGGAUAUGCAGUAGCUAGUGGACGCUAGCACAUGUAGAAGGCACAUGAGGAUCACCCAUGUUUAAA | – | – | 30.5 | 28.3 |
| GCUAGUAUUGCAGGAUAUUGUAAAUUAUUAUUUCAAGAAGGGCAUUACAUGAGGAUCACCCAUGUCAUCCUUUGGAAUACUAGC | – | – | 6.19 | 6.51 |
| UUGAUGUCAUCAGGAUAUAGUAUUUAAGACAUAUCUUCUUUCUUACAUGAGGAUCACCCAUGUCGCUAGAAGGGAUGAAUGAUU | – | – | 18.7 | 15.4 |
| GGUGCACGCACAGGAUAUCCGGCGGAGCUCGUCGGAGAAGGGUGACAUGAGGAUCACCCAUGUACGUGCAACUCAGUUUGAGAG | 59.8 | 32.1 | – | – |
| CUUUUGUGAGGAUAUCAGUAGUAAUACAAUAGUAUUACUACUGAGAAGGUACAUGAGGAUCACCCAUGUUCCUC | – | – | 17.8 | 21.2 |
| AGUUAUCAUGUAGGAUAUGCUUGAGGUAAGAAAGCAGAAGGACAUGAGGAUCACCCAUGUUAAUGAUACAGAUUUUAGUUUCUU | – | – | 32.9 | 201 |
| UGUCCAUAGCAGAAGGACAUGAGGAUCACCCAUGUAAUCAUACAAAUAUAUGUAGGAUAUGCUAUGGACUAAGAGCGAAAGCUC | – | – | 6.14 | 6.74 |
| CAUUGGUAAGGAUAUGCACCGAUCUCCGAAAGGAGAUCGGUGCAGAAGGUACAUGAGGAUCACCCAUGUUGAUG | – | – | 27.1 | 63.9 |
| UGAUCAAAUGUCAGGAUAUGCUGUUGUAAUCAACAGCAGAAGGGACAUGAGGAUCACCCAUGUCUUGUCGAUUU | – | – | 12.9 | 37.3 |
| AUACAUGAGGAUCACCCAUGUAAUUAAUUAACUUGUAAGAUCAAGGAUAUCAGCUCGAUUAGAGCUGAGAAGGUGAUCACAUGU | 260 | 253 | – | – |
| UCCCAGUAAGGAUAUCAGGCAAGUCUCCGGGAGCUUAGUCGUGAGAAGGUACAUGAGGAUCACCCAUGUGAUUG | – | – | 58 | 211 |
| UCUAAUUAGUGAGGAUAUACAUAAUUUAUAACUGUAGAAGGCACAAACCUCAAGACAUGAGGAUCACCCAUGUGGUAUUUAGAU | – | – | 150 | 354 |
| UCGGCGCGAGGAUAUGCGGUUUGUGCUUUGGGCCCUCGCGUACAUGAGGAUCACCCAUGUAGAAGGCGCGCCGC | – | – | 192 | 212 |
| CCUUCAGCGAACGAUACGAAUGGACAUGAGGAUCACCCAUGUAGAAGGACAGGAGAAUAACGGCUGUAGGAUAUACAUUUAGUG | – | – | 39.9 | 30 |
| AAGUAGGUAGGAUAUACAUGGAUAUACAUUCAUGUGGACCUACAUGAGGAUCACCCAUGUAGAAGGACCUACUA | – | – | 36.9 | 79.1 |

— the EternaBench riboswitch data
